pIC50: −log10 of the molar value.
What was measured:
[1] = test system: SNB-75; assay: Cytotoxicity against human SNB75 cells after 48 hrs by SRB assay; format: functional; details: SNB-75, 48 h
[2] = test system: MDA-MB-468; assay: Cytotoxicity against human MDA-MB-468 cells after 48 hrs by SRB assay; format: functional; details: MDA-MB-468, 48 h
[3] = test system: SK-MEL-28; assay: Growth inhibition of human SK-MEL-28 cells assessed as cell growth at 10^-7 M incubated for 48 hrs by sulforhodamine B assay relative to control; format: functional; details: SK-MEL-28, 48 h, read-out: Activity
[4] = test system: SR; assay: Growth inhibition of human SR cells assessed as cell growth at 10^-7 M incubated for 48 hrs by sulforhodamine B assay relative to control; format: functional; details: read-out: Activity
[5] = test system: CCRF-CEM; assay: Growth inhibition of human CCRF-CEM cells assessed as cell growth at 10^-7 M incubated for 48 hrs by sulforhodamine B assay relative to control; format: functional; details: read-out: Activity
[6] = test system: UACC-257; assay: Growth inhibition of human UACC257 cells assessed as cell growth at 10^-6 M incubated for 48 hrs by sulforhodamine B assay relative to control; format: functional; details: UACC-257, 48 h, read-out: Activity
[7] = test system: SK-MEL-5; assay: Growth inhibition of human SK-MEL-5 cells assessed as cell growth at 10^-8 M incubated for 48 hrs by sulforhodamine B assay relative to control; format: functional; details: SK-MEL-5, 48 h, read-out: Activity
[8] = test system: A549; assay: Growth inhibition of human A549/ATCC cells assessed as cell growth at 10^-4 M incubated for 48 hrs by sulforhodamine B assay relative to control; format: functional; details: A549, 48 h, read-out: Activity
[9] = test system: L1210; assay: Antiproliferative activity against mouse L1210 cells after 48 hrs by Coulter counter method; format: functional, cell-based; details: L1210, 48 h
Summary of the method: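 Cell count assay in 96-well microtiter plates; (5–7.5) × 10⁴ tumor cells per well plus test compound. Cells proliferated at 37 °C in humidified CO₂-controlled atmosphere, 48 h for murine leukemia L1210, 72 h for human lymphocytic CEM and cervix carcinoma HeLa. Counted by Coulter counter; IC₅₀ is the concentration that inhibits proliferation by 50%.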

[10] = test system: MDA-MB-435; assay: Cytotoxicity against human MDA-MB-435 cells after 48 hrs by SRB assay; format: functional; details: MDA-MB-435, 48 h
[11] = test system: T47D; assay: Growth inhibition of human T47D cells assessed as cell growth at 10^-7 M incubated for 48 hrs by sulforhodamine B assay relative to control; format: functional; details: read-out: Activity
[12] = test system: SW-620; assay: Growth inhibition of human SW620 cells assessed as cell growth at 10^-7 M incubated for 48 hrs by sulforhodamine B assay relative to control; format: functional; details: SW-620, 48 h, read-out: Activity
[13] = test system: UO-31; assay: Growth inhibition of human UO31 cells assessed as cell growth at 10^-7 M incubated for 48 hrs by sulforhodamine B assay relative to control; format: functional; details: UO-31, 48 h, read-out: Activity
[14] = test system: UACC-257; assay: Cytotoxicity against human UACC257 cells after 48 hrs by SRB assay; format: functional; details: UACC-257, 48 h
[15] = test system: EKVX; assay: Cytotoxicity against human EKVX cells after 48 hrs by SRB assay; format: functional
[16] = test system: NCI-H322M; assay: Growth inhibition of human NCI-H322M cells assessed as cell growth at 10^-6 M incubated for 48 hrs by sulforhodamine B assay relative to control; format: functional; details: read-out: Activity
[17] = test system: ACHN; assay: Growth inhibition of human ACHN cells assessed as cell growth at 10^-8 M incubated for 48 hrs by sulforhodamine B assay relative to control; format: functional; details: read-out: Activity
[18] = test system: SK-MEL-5; assay: Cytotoxicity against human SK-MEL-5 cells after 48 hrs by SRB assay; format: functional; details: SK-MEL-5, 48 h
[19] = test system: M14; assay: Growth inhibition of human M14 cells assessed as cell growth at 10^-8 M incubated for 48 hrs by sulforhodamine B assay relative to control; format: functional; details: M14, 48 h, read-out: Activity
[20] = test system: DU-145; assay: Growth inhibition of human DU145 cells assessed as cell growth at 10^-6 M incubated for 48 hrs by sulforhodamine B assay relative to control; format: functional; details: DU-145, 48 h, read-out: Activity
[21] = test system: NCI-H522; assay: Growth inhibition of human NCI-H522 cells assessed as cell growth at 10^-7 M incubated for 48 hrs by sulforhodamine B assay relative to control; format: functional; details: NCI-H522, 48 h, read-out: Activity
[22] = test system: HCT-116; assay: Growth inhibition of human HCT116 cells assessed as cell growth at 10^-5 M incubated for 48 hrs by sulforhodamine B assay relative to control; format: functional; details: HCT-116, 48 h, read-out: Activity
[23] = test system: MDA-MB-231; assay: Growth inhibition of human MDA-MB-231 cells assessed as cell growth at 10^-8 M incubated for 48 hrs by sulforhodamine B assay relative to control; format: functional; details: MDA-MB-231, 48 h, read-out: Activity
[24] = test system: HCT-116; assay: Growth inhibition of human HCT116 cells assessed as cell growth at 10^-4 M incubated for 48 hrs by sulforhodamine B assay relative to control; format: functional; details: HCT-116, 48 h, read-out: Activity
[25] = read-out: LC50 (the source's name)

C#C[C@@]1(O)[C@@H](CO)O[C@@H](n2cc(Cl)c3c(N)ncnc32)[C@@H]1O
GI50 ([1]; read-out: GI50): 258 to 310 nM
CC50 [1, 25]: 1800 to 3210 nM
TGI ([1]; read-out: TGI): 574 to 888 nM
GI50 ([2]; read-out: GI50): 180 to 243 nM
TGI ([2]; read-out: TGI): 451 to 751 nM
CC50 ([2]; read-out: pLC50 (the source's name) (converted)): 2090 nM
growth at 0.1 µM [3]: 87 to 91%
growth at 0.1 µM [4]: 34 to 46%
growth at 0.1 µM [5]: 76 to 80%
growth at 1 µM [6]: 12 to 29%
growth at 0.01 µM [7]: 90 to 97%
growth at 100 µM [8]: 8 to 12%
pIC50 [9]: 7.85
GI50 ([10]; read-out: GI50): 132 to 208 nM
CC50 [10, 25]: 4670 to 100000 nM
TGI ([10]; read-out: TGI): 520 to 10200 nM
growth at 0.1 µM [11]: 31 to 50%
growth at 0.1 µM [12]: 34 to 50%
growth at 0.1 µM [13]: 61 to 69%
GI50 ([14]; read-out: GI50): 270 to 446 nM
CC50 [14, 25]: > 100000 nM
TGI ([14]; read-out: TGI): 63800 to 100000 nM
GI50 ([15]; read-out: GI50): 260 to 262 nM
CC50 [15, 25]: > 100000 nM
TGI ([15]; read-out: TGI): 2410 to 2460 nM
GI50 ([15]; read-out: pGI50 (converted)): 263 nM
growth at 1 µM [16]: 13 to 23%
growth at 0.01 µM [17]: 95%
GI50 ([18]; read-out: GI50): 109 to 140 nM
TGI ([18]; read-out: TGI): 268 to 343 nM
growth at 0.01 µM [19]: 93 to 94%
growth at 1 µM [20]: 7 to 12%
growth at 0.1 µM [21]: 47 to 62%
growth at 10 µM [22]: 4%
growth at 0.01 µM [23]: 88 to 100%
growth at 100 µM [24]: 3 to 4%

Source: ChEMBL document CHEMBL4270599, “Synthesis of a 3'-C-ethynyl-β-d-ribofuranose purine nucleoside library: Discovery of C7-deazapurine analogs as potent antiproliferative nucleosides” (Eur J Med Chem, 2018)
